Where two headings read alike, the source gives them in different places.
Assays:
FAK [1] = molecular target: FAK (Rattus norvegicus, UniProt O35346); assay: Cellular mechanistic FAK inhibition, RMC cell lysates; type: cell-based; conditions: read-out: OXA-11 IC50 (nM) for FAK, RMC kidney mesangial cells
TOV21G cells [2] = assay: Apoptosis, caspase 3/7 activity; type: cell-based, human; conditions: read-out: EC50 promotion of apoptosis, 3-D culture
[3] = system: eight human tumor cell lines; conditions: read-out: EC50 inhibition of proliferation in 3-D culture
TOV21G tumors [4] = assay: Tumor growth inhibition, TOV21G xenografts in nude mice; type: in vivo, mouse
Summary of the method: (§1)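 TOV21G or MDA-MB-361 cells were implanted subcutaneously in athymic nude mice and grown to a standardized size (n = 8 per group). Test compound was given daily by gavage at 20–120 mg/kg for 3 weeks. Tumor size was measured and body weight recorded during treatment.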

FAK [5] = molecular target: T1, FAK (Homo sapiens, UniProt Q05397); assay: Cell-based kinase assay in cell lysates
T1 sequence (Q05397 whole entry): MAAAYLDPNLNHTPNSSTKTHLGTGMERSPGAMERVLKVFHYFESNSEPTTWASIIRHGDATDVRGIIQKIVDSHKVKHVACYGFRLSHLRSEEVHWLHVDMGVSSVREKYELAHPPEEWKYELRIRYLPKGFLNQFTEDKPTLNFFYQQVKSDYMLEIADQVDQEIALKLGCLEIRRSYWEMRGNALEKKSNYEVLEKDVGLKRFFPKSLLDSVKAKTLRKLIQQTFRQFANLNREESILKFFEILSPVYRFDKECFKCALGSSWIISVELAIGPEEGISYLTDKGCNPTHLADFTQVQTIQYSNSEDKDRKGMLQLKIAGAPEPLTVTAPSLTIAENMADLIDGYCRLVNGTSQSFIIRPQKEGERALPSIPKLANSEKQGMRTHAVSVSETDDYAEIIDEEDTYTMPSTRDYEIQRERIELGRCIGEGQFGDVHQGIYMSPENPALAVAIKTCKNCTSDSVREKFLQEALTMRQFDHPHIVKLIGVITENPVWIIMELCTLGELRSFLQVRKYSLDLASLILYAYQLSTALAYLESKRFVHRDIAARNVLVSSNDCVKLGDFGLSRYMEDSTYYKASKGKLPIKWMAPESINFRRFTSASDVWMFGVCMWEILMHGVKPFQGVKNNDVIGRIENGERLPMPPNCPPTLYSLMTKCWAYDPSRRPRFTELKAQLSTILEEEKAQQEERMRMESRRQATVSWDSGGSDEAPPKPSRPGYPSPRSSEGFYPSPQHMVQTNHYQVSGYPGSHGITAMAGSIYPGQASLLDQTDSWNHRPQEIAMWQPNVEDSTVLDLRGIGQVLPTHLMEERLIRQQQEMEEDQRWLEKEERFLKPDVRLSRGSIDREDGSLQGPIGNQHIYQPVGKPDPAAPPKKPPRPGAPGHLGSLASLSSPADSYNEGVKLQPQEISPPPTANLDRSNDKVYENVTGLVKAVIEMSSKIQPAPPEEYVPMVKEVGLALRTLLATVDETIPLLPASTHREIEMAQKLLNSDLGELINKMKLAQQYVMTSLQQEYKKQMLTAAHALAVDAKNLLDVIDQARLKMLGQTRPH

TOV21G cells [6] = conditions: read-out: EC50 inhibition of proliferation, 3-D culture, 7 days
IGROV1 cells [7] = conditions: read-out: EC50 inhibition of proliferation, 3-D culture, 7 days
SRC = SRC (Homo sapiens, UniProt P12931); assay: Cell-based kinase assay in cell lysates
Chain of SRC (P12931 whole entry): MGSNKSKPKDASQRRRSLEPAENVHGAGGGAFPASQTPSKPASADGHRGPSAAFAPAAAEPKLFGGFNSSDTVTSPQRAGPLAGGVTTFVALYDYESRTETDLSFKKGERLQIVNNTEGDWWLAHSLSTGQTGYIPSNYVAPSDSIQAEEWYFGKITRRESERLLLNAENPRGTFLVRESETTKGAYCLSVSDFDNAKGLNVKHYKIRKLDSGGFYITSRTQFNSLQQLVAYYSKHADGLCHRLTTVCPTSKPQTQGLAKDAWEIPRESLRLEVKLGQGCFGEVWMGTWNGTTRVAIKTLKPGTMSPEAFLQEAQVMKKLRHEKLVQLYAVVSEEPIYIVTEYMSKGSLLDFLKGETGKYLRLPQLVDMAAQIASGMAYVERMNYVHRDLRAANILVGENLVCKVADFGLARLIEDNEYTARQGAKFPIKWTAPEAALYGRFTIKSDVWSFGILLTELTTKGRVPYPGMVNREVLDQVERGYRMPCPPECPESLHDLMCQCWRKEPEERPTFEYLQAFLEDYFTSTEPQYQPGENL

pFAK [Y397] [8] = molecular target: T2, pFAK [Y397] (Mus musculus, UniProt P34152); assay: pFAK [Y397] immunohistochemistry in RIP-Tag2 liver and tumors; type: in vivo; conditions: 2 h after one 20-mg/kg dose
[9] = Tolerability in xenograft-bearing athymic nude mice; type: in vivo, mouse; conditions: 20–120 mg/kg daily for 3 weeks
Summary of the method: as §1

Insulin receptor = Insulin receptor (Homo sapiens, UniProt P06213); assay: Cell-based kinase assay in cell lysates
Chain of Insulin receptor (P06213 763-1382 limits assumed): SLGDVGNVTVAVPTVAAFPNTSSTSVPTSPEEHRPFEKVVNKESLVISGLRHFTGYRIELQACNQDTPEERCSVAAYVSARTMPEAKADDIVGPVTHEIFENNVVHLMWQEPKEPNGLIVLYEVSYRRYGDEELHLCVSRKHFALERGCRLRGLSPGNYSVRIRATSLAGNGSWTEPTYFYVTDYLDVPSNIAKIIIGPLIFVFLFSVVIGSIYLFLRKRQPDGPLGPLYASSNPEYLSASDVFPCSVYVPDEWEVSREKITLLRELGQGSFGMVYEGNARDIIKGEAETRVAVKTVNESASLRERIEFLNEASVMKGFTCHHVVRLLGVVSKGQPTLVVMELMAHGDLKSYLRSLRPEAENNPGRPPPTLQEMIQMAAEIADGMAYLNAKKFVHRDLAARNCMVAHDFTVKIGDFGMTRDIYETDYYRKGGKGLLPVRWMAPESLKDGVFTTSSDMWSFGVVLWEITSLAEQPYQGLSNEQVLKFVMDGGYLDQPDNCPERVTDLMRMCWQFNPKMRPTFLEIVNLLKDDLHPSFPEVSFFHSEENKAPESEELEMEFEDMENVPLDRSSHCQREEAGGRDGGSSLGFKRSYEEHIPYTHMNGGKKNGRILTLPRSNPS
Chain of Insulin receptor (P06213 28-758 partner limits assumed): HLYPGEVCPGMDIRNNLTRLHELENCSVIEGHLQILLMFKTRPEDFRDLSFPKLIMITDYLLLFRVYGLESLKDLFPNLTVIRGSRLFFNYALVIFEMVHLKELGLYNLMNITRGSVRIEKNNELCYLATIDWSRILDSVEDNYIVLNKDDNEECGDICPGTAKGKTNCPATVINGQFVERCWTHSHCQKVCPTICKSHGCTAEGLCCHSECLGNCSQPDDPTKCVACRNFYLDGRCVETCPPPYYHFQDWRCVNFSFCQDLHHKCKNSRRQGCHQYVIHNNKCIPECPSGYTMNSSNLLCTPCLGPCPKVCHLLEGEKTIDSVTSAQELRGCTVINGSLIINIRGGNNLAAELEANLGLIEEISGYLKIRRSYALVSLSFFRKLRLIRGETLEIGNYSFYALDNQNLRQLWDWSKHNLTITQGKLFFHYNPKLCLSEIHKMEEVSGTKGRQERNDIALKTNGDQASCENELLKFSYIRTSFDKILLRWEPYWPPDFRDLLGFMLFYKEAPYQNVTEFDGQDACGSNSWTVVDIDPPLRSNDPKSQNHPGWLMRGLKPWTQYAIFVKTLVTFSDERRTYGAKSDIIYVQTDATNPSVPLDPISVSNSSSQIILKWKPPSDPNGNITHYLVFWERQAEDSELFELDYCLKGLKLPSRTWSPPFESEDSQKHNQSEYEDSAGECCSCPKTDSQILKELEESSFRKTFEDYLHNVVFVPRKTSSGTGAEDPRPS

pFAK [Y397] [10] = molecular target: T3, pFAK [Y397] (Homo sapiens, UniProt Q05397); assay: pFAK [Y397] sandwich ELISA in IGROV1 cells; type: cell-based; conditions: read-out: IC50 of pFAK [Y397] inhibition; IGROV1 ovarian cancer cells in vitro
T3 sequence (Q05397 whole entry): as the sequence (Q05397 whole entry) above

FAK [11] = molecular target: T1, FAK; assay: Cellular mechanistic FAK inhibition, MDA-MB-361 cell lysates; type: cell-based; conditions: read-out: OXA-11 IC50 (nM) for FAK, MDA-MB-361 breast adenocarcinoma metastasis cells
Aurora kinase B = Aurora kinase B (Homo sapiens, UniProt Q96GD4)
Chain of Aurora kinase B (Q96GD4 whole entry): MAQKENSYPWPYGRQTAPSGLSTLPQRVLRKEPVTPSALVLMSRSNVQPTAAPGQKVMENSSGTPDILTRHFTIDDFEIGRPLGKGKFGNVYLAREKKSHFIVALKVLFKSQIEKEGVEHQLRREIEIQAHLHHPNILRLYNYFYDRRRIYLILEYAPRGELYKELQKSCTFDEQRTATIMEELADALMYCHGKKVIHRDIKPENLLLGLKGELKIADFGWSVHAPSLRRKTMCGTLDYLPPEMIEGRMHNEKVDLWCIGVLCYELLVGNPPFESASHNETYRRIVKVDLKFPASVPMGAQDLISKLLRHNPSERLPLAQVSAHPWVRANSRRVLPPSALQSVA

[12] = Tolerability / maximum tolerated dose in RIP-Tag2 mice; type: in vivo
MDA-MB-361 breast tumors = assay: Tumor growth inhibition, MDA-MB-361 xenografts in mice; type: in vivo, mouse
Summary of the method: as §1

FAK [13] = molecular target: T1, FAK; assay: FAK Omnia Kinase Assay; conditions: read-out: biochemical IC50 for FAK inhibition
Summary of the method: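 GST-tagged full-length FAK phosphorylated a sulfonamido-oxine (SOX)-containing peptide substrate, read by chelation-enhanced fluorescence (Omnia). Test compound was run as an 11-point threefold serial dilution at final 0.17–10,000 nM or 0.12–7250 nM, in triplicate. IC50 was derived from the curves.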

KDR = KDR (Homo sapiens, UniProt P35968)
Chain of KDR (P35968 20-1356): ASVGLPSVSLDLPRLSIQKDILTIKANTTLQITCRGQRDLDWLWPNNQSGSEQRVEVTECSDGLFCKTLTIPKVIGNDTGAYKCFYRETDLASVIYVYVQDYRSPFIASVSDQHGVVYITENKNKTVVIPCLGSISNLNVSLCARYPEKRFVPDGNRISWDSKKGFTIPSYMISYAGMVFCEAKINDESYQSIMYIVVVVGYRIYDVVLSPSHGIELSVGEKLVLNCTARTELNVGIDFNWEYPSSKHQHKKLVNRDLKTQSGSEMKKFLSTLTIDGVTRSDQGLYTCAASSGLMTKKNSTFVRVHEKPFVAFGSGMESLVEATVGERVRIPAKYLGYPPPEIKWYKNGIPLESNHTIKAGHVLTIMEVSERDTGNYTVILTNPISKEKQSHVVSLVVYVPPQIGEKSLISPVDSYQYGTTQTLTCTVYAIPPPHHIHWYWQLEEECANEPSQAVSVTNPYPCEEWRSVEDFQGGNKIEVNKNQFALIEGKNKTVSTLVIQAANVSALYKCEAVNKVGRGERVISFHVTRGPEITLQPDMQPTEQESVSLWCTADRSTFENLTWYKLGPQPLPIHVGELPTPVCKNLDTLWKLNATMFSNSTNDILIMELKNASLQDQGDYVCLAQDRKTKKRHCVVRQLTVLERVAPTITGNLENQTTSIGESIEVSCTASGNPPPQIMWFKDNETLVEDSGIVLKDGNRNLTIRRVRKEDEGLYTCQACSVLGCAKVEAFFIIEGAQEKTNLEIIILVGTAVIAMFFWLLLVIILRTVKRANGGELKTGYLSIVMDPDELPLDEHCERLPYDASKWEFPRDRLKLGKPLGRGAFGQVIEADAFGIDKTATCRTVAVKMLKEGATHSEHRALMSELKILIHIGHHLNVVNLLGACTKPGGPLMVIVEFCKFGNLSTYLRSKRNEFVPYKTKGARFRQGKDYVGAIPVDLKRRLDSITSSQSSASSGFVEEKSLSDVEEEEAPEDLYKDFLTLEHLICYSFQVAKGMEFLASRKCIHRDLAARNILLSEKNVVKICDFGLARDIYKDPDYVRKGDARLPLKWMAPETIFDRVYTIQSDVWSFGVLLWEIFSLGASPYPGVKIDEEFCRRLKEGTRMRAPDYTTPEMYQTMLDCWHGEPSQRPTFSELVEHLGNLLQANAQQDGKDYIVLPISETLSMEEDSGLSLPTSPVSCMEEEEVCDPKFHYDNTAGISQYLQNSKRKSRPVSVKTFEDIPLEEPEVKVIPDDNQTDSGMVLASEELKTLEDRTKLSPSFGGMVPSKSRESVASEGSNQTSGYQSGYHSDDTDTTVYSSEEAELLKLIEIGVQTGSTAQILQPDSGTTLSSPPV

PYK2 = PYK2 (Homo sapiens, UniProt Q14289); assay: Cell-based kinase assay in cell lysates
pFAK [Y397] [14] = molecular target: T2, pFAK [Y397]; assay: pFAK [Y397] ELISA in RIP-Tag2 tumors; type: in vivo; conditions: 4 h after a single 40-mg/kg dose
Summary of the method: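 14-week-old RIP-Tag2 mice received no treatment, one 40 mg/kg dose of test compound, or 20 % Trappsol, 4 or 8 h before sampling. Mice were perfused with PBS, and tumors were removed and frozen. Total FAK and pFAK [Y397] were measured by ELISA, with pancreas of RIP-Tag2-negative littermates as control; n = 4–12 per group.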

FAK [15] = molecular target: T1, FAK; assay: Kinase Profiling System with ADP-Glo Kinase Assay, 192 kinases; type: biochemical; conditions: OXA-11 concentration of 100 nM
IGROV1 cells [16] = assay: Apoptosis, caspase 3/7 activity; type: cell-based, human; conditions: read-out: EC50 promotion of apoptosis, 3-D culture
Aurora kinase A = Aurora kinase A (Homo sapiens, UniProt O14965)
Chain of Aurora kinase A (O14965 whole entry): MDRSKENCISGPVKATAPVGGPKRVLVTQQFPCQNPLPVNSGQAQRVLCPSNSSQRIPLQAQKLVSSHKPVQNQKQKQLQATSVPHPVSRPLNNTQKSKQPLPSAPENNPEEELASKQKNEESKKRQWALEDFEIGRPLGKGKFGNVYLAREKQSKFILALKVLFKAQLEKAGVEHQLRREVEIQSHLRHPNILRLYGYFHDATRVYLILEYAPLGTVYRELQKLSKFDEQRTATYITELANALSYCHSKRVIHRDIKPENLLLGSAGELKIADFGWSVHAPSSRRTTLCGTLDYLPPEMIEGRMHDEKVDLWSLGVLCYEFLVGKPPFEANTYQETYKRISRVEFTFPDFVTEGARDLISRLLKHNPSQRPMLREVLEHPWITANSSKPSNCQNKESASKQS

[17] = system: liver metastases of pancreatic neuroendocrine tumors; assay: Liver metastasis in RIP-Tag2 mice; type: in vivo, mouse
Summary of the method: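 RIP-Tag2 transgenic mice (C57BL/6 background) were treated for 3 weeks from age 14 weeks with vehicle (20 % Trappsol daily), test compound 20 mg/kg daily, anti-VEGFR-2 antibody DC101 1 mg ip twice weekly, or both. At 17 weeks, visible liver metastases were scored at autopsy. Micrometastases (≥2 adjacent SV40 T-antigen-positive cells) were counted and sized in two 80-μm liver sections per mouse; n = 19–24 per group.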

FAK [18] = assay: Cellular mechanistic FAK inhibition, CMMT cell lysates; type: cell-based; conditions: read-out: OXA-11 IC50 (nM) for FAK, Monkey, CMMT mammary gland epithelial cells
FAK [19] = assay: Cellular mechanistic FAK inhibition, MDCK cell lysates; type: cell-based; conditions: read-out: OXA-11 IC50 (nM) for FAK, Dog, MDCK kidney epithelial cells
pFAK [Y397] [20] = molecular target: T3, pFAK [Y397]; assay: PK/PD of pFAK [Y397] inhibition in xenograft tumors; type: in vivo, mouse
Summary of the method: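 TOV21G cells were implanted subcutaneously in athymic nude mice and grown to a standardized size. Mice got a single gavage dose of test compound (40–120 mg/kg in 20 % Trappsol) or vehicle. From 2 to 24 h later, tumor pFAK [Y397] was measured by ELISA alongside plasma drug levels. Time points were 4, 8 and 24 h after 80 or 120 mg/kg.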

FAK [21] = molecular target: FAK (Mus musculus, UniProt P34152); assay: Cellular mechanistic FAK inhibition, 4T1 cell lysates; type: cell-based; conditions: read-out: OXA-11 IC50 (nM) for FAK, 4T1 mammary carcinoma cells
pFAK [Y861] = pFAK [Y861] (Mus musculus, UniProt P34152); assay: pFAK [Y861] immunohistochemistry in RIP-Tag2 liver and tumors; type: in vivo; conditions: for reduction of pFAK [Y861] staining in liver sinusoids: RIP-Tag2 mice
Summary of the method: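 RIP-Tag2 mice got one 20 mg/kg dose of test compound or 20 % Trappsol. pFAK [Y861] immunofluorescence was examined in liver sinusoids and tumors at 6 time points from 1 to 24 h (n = 4 mice per time point). Tissues were perfusion-fixed with 1 % PFA and frozen sections were stained; the time course gave a tissue half-life of inhibition.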

TOV21G tumors [22] = assay: OXA-11 with cisplatin in TOV21G tumors in nude mice; type: in vivo; conditions: cisplatin given alone, 5 mg/kg
[23] = TOV21G xenografts, 120 mg/kg daily
[24] = cellular mechanistic IC50, TOV21G cells

CCOP(=O)(Cc1ccc(Nc2ncc(C(F)(F)F)c(Nc3ccc([C@H]4CC[C@H](N5CCN(C)CC5)CC4)c4c3C(=O)N(C)C4)n2)c(OC)c1)OCC [OXA-11, diethyl (3-methoxy-4-{ [4-({2-methyl-7-[trans-4-(4-methylpiperazin-1-yl)cyclo-hexyl]-3-oxo-2,3-dihydro-1H-isoindol-4-yl}amino)-5-(tri-fluoromethyl)pyrimidin-2-yl]amino}benzyl) phosphonate]
IC50 (FAK [1]): 18 nM
EC50 (TOV21G cells [2]): 31 nM
EC50 ([3]; TOV21G, OVCAR3, OVCAR5 and IGROV1 cells (high baseline pFAK [Y397])): 0.3 to 14.5 nM
EC50 ([3]; four other cell lines with lower baseline pFAK [Y397]): > 100 nM
inhibition of tumor growth (TOV21G tumors [4]; [23]): 77%
reduction in size of TOV21G tumors (TOV21G tumors [4]; nude mice, 20–120 mg/kg daily for 3 weeks): 22–67%
Fold selectivity for FAK (FAK) (FAK [5]): 1×
EC50 (TOV21G cells [6]): 9 nM
EC50 (IGROV1 cells [7]): 0.3 nM
Fold selectivity for FAK over SRC (SRC; cell lysates): >1000×
selectivity for FAK over SRC (SRC; [24]): > 1000 fold
IC50 (SRC; read-out: OXA-11 IC50 (nM), SRC, cellular mechanistic, cell lysates): > 10000 nM
staining for pFAK [Y397] in RIP-Tag2 tumors (pFAK [Y397] [8]): reduced to nearly undetectable levels
pFAK [Y397] immunofluorescence in liver sinusoids, less than baseline (pFAK [Y397] [8]; RIP-Tag2 mice): 86%
dose-limiting toxicity [9]: No dose-limiting toxicity
Fold selectivity for FAK over Insulin receptor (Insulin receptor; cell lysates): >1000×
selectivity for FAK over insulin receptor (IR, INSR) (Insulin receptor; [24]): > 1000 fold
IC50 (Insulin receptor; read-out: OXA-11 IC50 (nM), Insulin receptor, cellular mechanistic, cell lysates): > 10000 nM
IC50 (pFAK [Y397] [10]): 0.8 nM
IC50 (FAK [11]): 20 nM
Fold selectivity for FAK over Aurora kinase B (Aurora kinase B; cell lysates): >1000×
selectivity for FAK over aurora kinase B (AURKB) (Aurora kinase B; [24]): > 1000 fold
IC50 (Aurora kinase B; read-out: OXA-11 IC50 (nM), Aurora kinase B, cellular mechanistic, cell lysates): > 10000 nM
tolerability ([12]; 40 or 60 mg/kg daily for at least 3 weeks): well tolerated
maximum tolerated dose ([12]; OXA-11 given with DC101): 20 mg/kg
tolerable dosing ([12]; daily): 20 to 60 mg/kg
Fold selectivity for FAK over RSK1/2 (RSK1/2; cell lysates): 26×
selectivity for FAK over RSK1/2 (RSK1/2; [24]): 26 fold
IC50 (RSK1/2; read-out: OXA-11 IC50 (nM), RSK1/2, cellular mechanistic, cell lysates): 260 nM
inhibition of MDA-MB-361 tumor growth over 3 weeks (MDA-MB-361 breast tumors; higher daily dose (120 mg/kg)): 95%
inhibition of MDA-MB-361 tumor growth over 3 weeks (MDA-MB-361 breast tumors; lower daily dose (40 mg/kg)): 60%
IC50 (FAK [13]): 0.0012 nM
Fold selectivity for FAK over KDR (KDR; cell lysates): >1000×
selectivity for FAK over KDR (VEGFR-2, FLK1) (KDR; [24]): > 1000 fold
IC50 (KDR; read-out: OXA-11 IC50 (nM), KDR, cellular mechanistic, cell lysates): > 10000 nM
Fold selectivity for FAK over PYK2 (PYK2; cell lysates): 8×
selectivity for FAK over PYK2 (PYK2; [24]): eightfold
IC50 (PYK2; read-out: OXA-11 IC50 (nM), PYK2, cellular mechanistic, cell lysates): 80 nM
pFAK [Y397] activity in RIP-Tag2 tumors (pFAK [Y397] [14]): significantly reduced
inhibition of kinase in biochemical specificity screening (FAK [15]): more than 50%
EC50 (IGROV1 cells [16]): 0.5 nM
Fold selectivity for FAK over Aurora kinase A (Aurora kinase A; cell lysates): >1000×
selectivity for FAK over aurora kinase A (AURKA) (Aurora kinase A; [24]): > 1000 fold
IC50 (Aurora kinase A; read-out: OXA-11 IC50 (nM), Aurora kinase A, cellular mechanistic, cell lysates): > 10000 nM
mice with liver metastases visible at autopsy ([17]; 17-week old RIP-Tag2 mice after treatment for 3 weeks): 10%
size of liver micrometastases ([17]; RIP-Tag2 mice, 3 weeks treatment): about the same as in the vehicle group
IC50 (FAK [18]): 84 nM
IC50 (FAK [19]): 32 nM
reduction of pFAK [Y397] at 24 h (pFAK [Y397] [20]; TOV21G tumors, single dose 80 or 120 mg/kg, plasma levels back to baseline): approximately 25%
suppression of pFAK [Y397] (pFAK [Y397] [20]; [23]): 61%
EC50 (pFAK [Y397] [20]; read-out: pharmacodynamic EC50 of pFAK [Y397] inhibition, total OXA-11, TOV21G tumors in mice, 4, 8 and 24 h): 102 nM
IC50 (FAK [21]): 8 nM
staining for pFAK [Y861] in RIP-Tag2 tumors (pFAK [Y861]; 2 h after one 20-mg/kg dose): reduced to nearly undetectable levels
tissue half-life of OXA-11 inhibition of pFAK [Y861] (pFAK [Y861]; RIP-Tag2 liver sinusoids, single dose 20 mg/kg): about 4 h
reduction of pFAK [Y861] staining in liver sinusoids (pFAK [Y861]; 1 h after single dose 20 mg/kg): 79%
reduction of pFAK [Y861] staining in liver sinusoids (pFAK [Y861]; 4 h after single dose 20 mg/kg): 57%
reduction of pFAK [Y861] staining in liver sinusoids (pFAK [Y861]; 6 h after single dose 20 mg/kg): 35%

N.N.[Cl][Pt][Cl] [cisplatin]
effect on pFAK [Y397] in TOV21G-cell tumors (TOV21G tumors [22]): increased pFAK [Y397]
